Data published in ChEMBL document CHEMBL1671627, “Increasing trends in antimicrobial resistance among clinically important anaerobes and Bacteroides fragilis isolates causing nosocomial infections: emerging resistance to carbapenems” (2008).
Converted amounts (≈) assume the structure as drawn.

Columns and labels:
[1] = test system: Bacteroides fragilis; test: Antibacterial activity against Bacteroides fragilis assessed as susceptible isolates by CLSI agar dilution method in presence of clavulanate; type: functional
In short: (§1)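 Agar dilution per CLSI guidelines on nonduplicate anaerobic bloodstream isolates collected at NTUH, January to December 2006. Isolates were spotted by Steers replicator onto supplemented Brucella blood agar and incubated anaerobically for 48 h at 35°C. MIC was the lowest drug concentration that inhibited growth. B. fragilis ATCC 25285, B. thetaiotaomicron ATCC 29741 and E. lentum ATCC 43055 were run as QC in each run.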

[2] = test system: Phocaeicola vulgatus; test: Antibacterial activity against beta-lactamase producing Bacteroides vulgatus assessed as susceptible isolates by CLSI agar dilution method in presence of clavulanate; type: functional
In short: (§2)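 CLSI agar dilution MICs for anaerobic blood isolates (nonduplicate) collected from bloodstream-infection patients at a Taiwanese tertiary hospital, January–December 2006. Isolates were spotted by Steers replicator onto supplemented Brucella blood agar and incubated anaerobically for 48 h at 35°C. MIC was the lowest drug concentration inhibiting growth. Each run included B. fragilis ATCC 25285, B. thetaiotaomicron ATCC 29741 and E. lentum ATCC 43055 as quality-control strains.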

[3] = test system: Phocaeicola vulgatus; test: Antibacterial activity against beta-lactamase producing Bacteroides vulgatus assessed as resistant isolates by CLSI agar dilution method in presence of clavulanate; type: functional
In short: (§3)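 207 nonduplicate anaerobic blood isolates from patients with bloodstream infections at NTUH, collected January–December 2006. MICs were determined by agar dilution following CLSI guidelines. Inocula were applied with a Steers replicator onto supplemented Brucella blood agar and incubated 48 h at 35°C in an anaerobic chamber. MIC was the lowest concentration inhibiting growth. B. fragilis ATCC 25285, B. thetaiotaomicron ATCC 29741 and E. lentum ATCC 43055 served as controls in each run.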

[4] = test system: Bacteroides uniformis; test: Antibacterial activity against beta-lactamase producing Bacteroides uniformis by CLSI agar dilution method in presence of clavulanate; type: functional; in short: as §1
[5] = test system: Bacteroides caccae; test: Antibacterial activity against beta-lactamase producing Bacteroides caccae assessed as susceptible isolates by CLSI agar dilution method in presence of clavulanate; type: functional; in short: as §1
[6] = test system: Bacteroides caccae; test: Antibacterial activity against beta-lactamase producing Bacteroides caccae assessed as resistant isolates by CLSI agar dilution method in presence of clavulanate; type: functional; in short: as §3
[7] = test system: Fusobacterium varium; test: Antibacterial activity against Fusobacterium varium by CLSI agar dilution method in presence of clavulanate; type: functional; in short: as §1
[8] = test system: Fusobacterium nucleatum; test: Antibacterial activity against Fusobacterium nucleatum assessed as susceptible isolates by CLSI agar dilution method in presence of clavulanate; type: functional; in short: as §1
[9] = test system: Fusobacterium mortiferum; test: Antibacterial activity against Fusobacterium mortiferum assessed as susceptible isolates by CLSI agar dilution method in presence of clavulanate; type: functional; in short: as §1
[10] = test system: Fusobacterium nucleatum; test: Antibacterial activity against Fusobacterium nucleatum assessed as resistant isolates by CLSI agar dilution method in presence of clavulanate; type: functional; in short: as §3
[11] = test system: Fusobacterium mortiferum; test: Antibacterial activity against Fusobacterium mortiferum assessed as resistant isolates by CLSI agar dilution method in presence of clavulanate; type: functional; in short: as §3
[12] = test system: Prevotella intermedia; test: Antibacterial activity against Prevotella intermedia by CLSI agar dilution method in presence of clavulanate; type: functional; in short: as §1
[13] = test system: Prevotella intermedia; test: Antibacterial activity against Prevotella intermedia assessed as susceptible isolates by CLSI agar dilution method in presence of clavulanate; type: functional; in short: as §1
[14] = test system: Prevotella buccae; test: Antibacterial activity against Prevotella buccae assessed as resistant isolates by CLSI agar dilution method in presence of clavulanate; type: functional, Segatella buccae; in short: as §3
[15] = test system: Clostridium paraputrificum; test: Antibacterial activity against beta-lactamase producing Clostridium paraputrificum by CLSI agar dilution method in presence of clavulanate; type: functional; in short: as §2
[16] = test system: Bacteroides thetaiotaomicron; test: Antibacterial activity against beta-lactamase producing Bacteroides thetaiotaomicron by CLSI agar dilution method in presence of clavulanate; type: functional; in short: as §1
[17] = test system: Bacteroides fragilis; test: Antibacterial activity against Bacteroides fragilis assessed as susceptible isolates by CLSI agar dilution method; type: functional
[18] = test system: Bacteroides fragilis; test: Antibacterial activity against Bacteroides fragilis assessed as resistant isolates by CLSI agar dilution method; type: functional
[19] = test system: Bacteroides uniformis; test: Antibacterial activity against beta-lactamase producing Bacteroides uniformis assessed as resistant isolates by CLSI agar dilution method; type: functional
[20] = test system: Bacteroides caccae; test: Antibacterial activity against beta-lactamase producing Bacteroides caccae by CLSI agar dilution method in presence of Tazobactam; type: functional; in short: as §1
[21] = test system: Fusobacterium varium; test: Antibacterial activity against Fusobacterium varium by CLSI agar dilution method; type: functional
[22] = test system: Fusobacterium nucleatum; test: Antibacterial activity against Fusobacterium nucleatum assessed as resistant isolates by CLSI agar dilution method; type: functional
[23] = test system: Fusobacterium mortiferum; test: Antibacterial activity against Fusobacterium mortiferum by CLSI agar dilution method in presence of Tazobactam; type: functional; in short: as §1
[24] = test system: Fusobacterium necrophorum; test: Antibacterial activity against Fusobacterium necrophorum by CLSI agar dilution method in presence of Tazobactam; type: functional; in short: as §1
[25] = test system: Fusobacterium nucleatum; test: Antibacterial activity against Fusobacterium nucleatum assessed as susceptible isolates by CLSI agar dilution method in presence of Tazobactam; type: functional; in short: as §1
[26] = test system: Prevotella buccae; test: Antibacterial activity against Prevotella buccae by CLSI agar dilution method; type: functional; details: Segatella buccae
[27] = test system: Prevotella buccae; test: Antibacterial activity against Prevotella buccae by CLSI agar dilution method in presence of Tazobactam; type: functional; details: Segatella buccae; in short: as §1
[28] = test system: Prevotella buccae; test: Antibacterial activity against Prevotella buccae assessed as resistant isolates by CLSI agar dilution method in presence of Tazobactam; type: functional, Segatella buccae; in short: as §3
[29] = test system: Prevotella intermedia; test: Antibacterial activity against Prevotella intermedia assessed as resistant isolates by CLSI agar dilution method in presence of Tazobactam; type: functional; in short: as §3
[30] = test system: Veillonella parvula; test: Antibacterial activity against Veillonella parvula by CLSI agar dilution method; type: functional
[31] = test system: Clostridium perfringens; test: microbe, parasite or virus in culture; type: functional
[32] = test system: Clostridium septicum; test: Antibacterial activity against beta-lactamase producing Clostridium septicum by CLSI agar dilution method in presence of Tazobactam; type: functional; in short: as §2
[33] = test system: Bacteroides fragilis; test: Antibacterial activity against Bacteroides fragilis by CLSI agar dilution method in presence of Tazobactam; type: functional; in short: as §1
[34] = test system: Clostridium tertium; test: Antibacterial activity against beta-lactamase producing Clostridium tertium assessed as resistant isolates by CLSI agar dilution method in presence of Tazobactam; type: functional; in short: as §3
[35] = test system: Peptostreptococcus anaerobius; test: Antibacterial activity against beta-lactamase producing Peptostreptococcus anaerobius by CLSI agar dilution method; type: functional
[36] = test system: Peptostreptococcus anaerobius; test: Antibacterial activity against beta-lactamase producing Peptostreptococcus anaerobius assessed as resistant isolates by CLSI agar dilution method; type: functional
[37] = test system: Peptostreptococcus anaerobius; test: Antibacterial activity against beta-lactamase producing Peptostreptococcus anaerobius assessed as susceptible isolates by CLSI agar dilution method in presence of Tazobactam; type: functional; in short: as §2
[38] = test system: Parvimonas micra; test: Antibacterial activity against beta-lactamase producing Micromonas micros assessed as susceptible isolates by CLSI agar dilution method; type: functional
[39] = test system: Peptoniphilus asaccharolyticus; test: Antibacterial activity against beta-lactamase producing Peptoniphilus asaccharolyticus assessed as susceptible isolates by CLSI agar dilution method; type: functional

`CC1(C)S[C@@H]2[C@H](NC(=O)[C@H](N)c3ccc(O)cc3)C(=O)N2[C@H]1C(=O)O` [AMOXICILLIN] gave an Activity [1] of 63%, an Activity [2] of 53% and an Activity [3] of 30%. It also gave an MIC50 [4] of 8 µg/mL, an MIC90 [4] of 32 µg/mL and an Activity [5] of 53%. For the same compound, the Activity [6] was 30%, the MIC50 [7] was 2 µg/mL and the MIC90 [7] was 4 µg/mL. For the same compound, the Activity [8] was 89%, the Activity [9] was 89% and the Activity [10] was 7%. The Activity [11] was 7%, the MIC50 [12] was 4 µg/mL and the MIC90 [12] was 16 µg/mL. It also gave an Activity [13] of 81%, an Activity [14] of 6% and an MIC50 [15] of 0.5 µg/mL. For the same compound, the MIC90 [15] was 2 µg/mL, the MIC [16] was 4 µg/mL and the MIC50 [16] was 4 µg/mL. The MIC90 [16] was 32 µg/mL.
With `CCN1CCN(C(=O)N[C@@H](C(=O)N[C@@H]2C(=O)N3[C@@H]2SC(C)(C)[C@@H]3C(=O)O)c2ccccc2)C(=O)C1=O` [PIPERACILLIN] the Activity [17] was 62%, the Activity [18] was 35% and the Activity [19] was 65%. For the same compound, the MIC50 [20] was 8 µg/mL, the MIC90 [20] was 16 µg/mL and the MIC50 [21] was 2 µg/mL (≈ 3.86 µM). The MIC90 [21] was 8 µg/mL (≈ 15.5 µM), the Activity [22] was 10% and the MIC50 [23] was 0.5 µg/mL. For the same compound, the MIC90 [23] was 2 µg/mL, the MIC50 [24] was 0.5 µg/mL and the MIC90 [24] was 2 µg/mL. For the same compound, the Activity [25] was 100%, the MIC50 [26] was 16 µg/mL (≈ 30.9 µM) and the MIC90 [26] was 128 µg/mL (≈ 247 µM). The MIC [27] was 0.03 µg/mL, the MIC50 [27] was 0.03 µg/mL and the MIC90 [27] was 1 µg/mL. The Activity [28] was 0%, the Activity [29] was 0% and the MIC [30] was 1 µg/mL (≈ 1.93 µM). The MIC50 [31] was 0.25 µg/mL (≈ 0.483 µM), the MIC90 [31] was 2 µg/mL (≈ 3.86 µM) and the MIC50 [32] was 0.5 µg/mL. It also gave an MIC90 [32] of 2 µg/mL, an MIC50 [33] of 1 µg/mL and an MIC90 [33] of 8 µg/mL. The Activity [34] was 0%, the MIC50 [35] was 0.12 µg/mL (≈ 0.232 µM) and the MIC90 [35] was 8 µg/mL (≈ 15.5 µM). It also gave an Activity [36] of 3%, an Activity [37] of 97% and an Activity [38] of 97%. The Activity [39] was 97%.
